Here are results for four molecules from ChEMBL document CHEMBL1255277, “Acinetobacter radioresistens as a silent source of carbapenem resistance for Acinetobacter spp” (2008).

≈ marks a conversion by molar mass, not a printed value. Calls of active or inactive are those of the source. The rule behind the calls is not given here.

One test relates to Acinetobacter baumannii. Put plainly: Activity of beta lactamase OXA23 in Acinetobacter baumannii Ab13 assessed as compound hydrolysis rate per mg of protein by spectrophotometry. The essentials: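 Crude culture extract (enzyme source) of the strain; hydrolysis followed by UV spectrophotometry with 100 μM benzylpenicillin or imipenem as substrate; rate expressed as U/mg of protein.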

Test [1] has as its system Acinetobacter radioresistens. Briefly: Antimicrobial activity against Acinetobacter radioresistens isolates by Etest. The class given is functional. In a few lines:
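MICs determined by Etest on Mueller-Hinton agar at 37°C; strains previously grown overnight at 37°C on Mueller-Hinton agar plates.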

Test [2] concerns Escherichia coli. Put plainly: Antimicrobial activity against Escherichia coli TOP10 harboring Beta-lactamase OXA-23 by Etest. The class given is functional. In a few lines: (§1)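 MIC read by Etest on Mueller-Hinton agar at 37°C. Test strains were E. coli TOP10 and TOP10 recombinants carrying cloned OXA-23-like oxacillinase genes. Recombinant clones had been selected on kanamycin (30 μg/ml) plus amoxicillin (30 μg/ml), and cloned inserts were confirmed by double-strand sequencing.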

Test [3] deals with Escherichia coli. Briefly: Antimicrobial activity against Escherichia coli TOP10 harboring Beta-lactamase OXA-102 by Etest. The class given is functional. In a few lines:
as §1

Test [4] deals with Escherichia coli. Put plainly: Antimicrobial activity against Escherichia coli TOP10 harboring Beta-lactamase OXA-103 by Etest. The class given is functional. The essentials: as §1
Test [5] deals with Escherichia coli. Briefly: Antimicrobial activity against Escherichia coli TOP10 harboring Beta-lactamase OXA-105 by Etest. The class given is functional. In a few lines: as §1
The test system of test [6] is Escherichia coli. Briefly: Antimicrobial activity against Escherichia coli TOP10 by Etest. The class given is functional. The essentials:
as §1

Take `CC1(C)S[C@@H]2[C@H](NC(=O)Cc3ccccc3)C(=O)N2[C@H]1C(=O)O`: in the test with Acinetobacter baumannii, the Activity came to 5 U.

For `C[C@@H](O)[C@H]1C(=O)N2C(C(=O)O)=C(S[C@@H]3CN[C@H](C(=O)Nc4cccc(C(=O)O)c4)C3)[C@H](C)[C@H]12` [ERTAPENEM], in test [1], the “growth inhibition (GI)” value is “Active”. Besides, the MIC was 0.012 µg/mL (≈ 0.0252 µM) with Escherichia coli [2]; 0.125 µg/mL (≈ 0.263 µM) against Escherichia coli [3]; 0.125 µg/mL (≈ 0.263 µM) in the test with Escherichia coli [4]; 0.125 µg/mL (≈ 0.263 µM) against Escherichia coli [5]; 0.004 µg/mL (≈ 0.00841 µM) against Escherichia coli [6].

On to `C[C@@H](O)[C@H]1C(=O)N2C(C(=O)O)=C(SCCNC=N)C[C@H]12` [IMIPENEM ANHYDROUS], for which the “growth inhibition (GI)” value in test [1] is “Active”. For the same molecule, the Activity with Acinetobacter baumannii is 0.2 U. For the same molecule, the MIC is 1 µg/mL (≈ 3.34 µM) against Escherichia coli [2]; 1 µg/mL (≈ 3.34 µM) with Escherichia coli [3]; 1 µg/mL (≈ 3.34 µM) against Escherichia coli [4]; 1 µg/mL (≈ 3.34 µM) in the test on Escherichia coli [5]; 0.125 µg/mL (≈ 0.418 µM) with Escherichia coli [6].

With `C[C@@H](O)[C@H]1C(=O)N2C(C(=O)O)=C(S[C@@H]3CN[C@H](C(=O)N(C)C)C3)[C@H](C)[C@H]12` [MEROPENEM], the “growth inhibition (GI)” value in test [1] was “Active”. Moreover, the MIC amounted to 0.047 µg/mL (≈ 0.123 µM) in the test with Escherichia coli [2]; 0.094 µg/mL (≈ 0.245 µM) against Escherichia coli [3]; 0.094 µg/mL (≈ 0.245 µM) against Escherichia coli [4]; 0.094 µg/mL (≈ 0.245 µM) in the test on Escherichia coli [5]; 0.047 µg/mL (≈ 0.123 µM) in the test with Escherichia coli [6].
